Each structure is given as a SMILES string. Converted amounts (≈) assume the structure as drawn. A value given as a limit tells only on which side of the number the result lay.

Drawing on ChEMBL document CHEMBL4706607, “Anti-tubercular profile of new selenium-menadione conjugates against Mycobacterium tuberculosis H37Rv (ATCC 27294) strain and multidrug-resistant clinical isolates” (Eur J Med Chem, 2021), this text covers MIC, CC50 and selectivity ratio for 10 compounds.

Data set [1] deals with Mycobacterium tuberculosis. Description: Antimycobacterial activity against Mycobacterium tuberculosis H37Rv ATCC 27294 assessed as reduction in bacterial growth by resazurin reduction microplate assay. It is filed as functional. An outline of the steps: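 REMA in Middlebrook 7H9 broth with 10% ADC. Compounds dissolved at 1 mg/mL in DMSO and diluted to 50 μg/mL in broth containing 5% DMSO. Ten-point two-fold dilutions gave 25.0 to 0.05 μg/mL. Growth and sterility controls on each plate. MIC was the lowest concentration preventing the blue-to-pink change.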
For orientation: Resazurin is reduced to fluorescent resorufin, in cell work by metabolically active cells.

A short description of data set [2]: Cytotoxicity against African green monkey Vero cells assessed as reduction in cell viability incubated for 24 hrs by MTT assay. It is filed as cell-based. To be noted: chlorocebus sabaeus. An outline of the steps:
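Vero cells kept in DMEM with 4.5 mg/mL glucose and 10% inactivated FBS at 37 °C, 5% CO2. Seeded at 30,000 cells/well and grown 24 h, then exposed to 5, 10, 25 and 50 μM for 24 h. Control was medium with 1% DMSO. MTT 0.5 mg/mL in HBSS for 3 h; formazan dissolved in DMSO and read at 570–690 nm. CC50 taken from survival relative to untreated cells.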
A general note: Tetrazolium dyes change colour on reduction, which living cells bring about.

Data set [3] is described as follows: Selectivity index, ratio of CC50 for African green monkey Vero cells to MIC for Mycobacterium tuberculosis H37Rv ATCC 27294. Type of data set: toxicity. To be noted: read-out: Selectivity Index.
Data set [4] is described as follows: Selectivity index, ratio of CC50 for African green monkey Vero cells to MIC for Mycobacterium tuberculosis CDCT-16. Type of data set: toxicity. The note with it: read-out: Selectivity Index.
Data set [5] is described as follows: Selectivity index, ratio of CC50 for African green monkey Vero cells to MIC for Mycobacterium tuberculosis CDCT-27. Type of data set: toxicity. The note with it: read-out: Selectivity Index.

Usually MIC stands for the smallest concentration in the dilution series that meets the test's criterion for growth inhibition. Usually CC50 stands for the concentration giving 50% cytotoxicity. Regarding `CC1=C(C[Se]C(=O)c2ccc(F)cc2)C(=O)c2ccccc2C1=O`, the MIC in data set [1] was found to be 8 µM (≈ 3.1 µg/mL). Further, the CC50 at 24 h in data set [2] is above 50 µM. In addition, the results for the selectivity ratio in data set [3], in data set [4] and in data set [5] were above 6.2, above 62.5 and above 16.1, respectively.

For the compound `CC1=C(C[Se]C(=O)c2ccccc2)C(=O)c2ccccc2C1=O`, in data set [1], the MIC came to 2.1 µM (≈ 0.775 µg/mL). For the same compound, the CC50 at 24 h in data set [2] is above 50 µM. Besides, the values for the selectivity ratio in data set [3], in data set [4] and in data set [5] were above 23.8, above 62.5 and above 62.5, respectively.

For the compound `CC1=C(C[Se]C(=O)c2ccccc2C)C(=O)c2ccccc2C1=O`, the MIC in data set [1] is 8.1 µM (≈ 3.1 µg/mL). In addition, the CC50 at 24 h in data set [2] worked out at 7.7 µM. Also, the values for the selectivity ratio in data set [3], in data set [4] and in data set [5] were 0.9, 2.5 and 2.5, respectively.

In the case of `CCCCC(=O)[Se]CC1=C(C)C(=O)c2ccccc2C1=O`, the MIC in data set [1] is above 10 µM.

As to `CCCC(C)C(=O)[Se]CC1=C(C)C(=O)c2ccccc2C1=O` (centres undefined), the MIC in data set [1] was above 10 µM.

Regarding `CC1=C(C[Se]C(=O)c2ccc(Cl)cc2)C(=O)c2ccccc2C1=O`, in data set [1], the MIC is above 10 µM.

As for `CCc1ccc(C(=O)[Se]CC2=C(C)C(=O)c3ccccc3C2=O)cc1`, the MIC in data set [1] was above 10 µM.

On to `COc1ccc(C(=O)[Se]CC2=C(C)C(=O)c3ccccc3C2=O)cc1`, for which the MIC in data set [1] was above 10 µM.

Consider `NNC(=O)c1ccncc1` [ISONIAZID], for which the MIC in data set [1] turned out to be 2.2 µM (≈ 0.302 µg/mL). Besides, the half-maximal cytotoxic concentration (CC50) at 24 h in data set [2] is above 50 µM. In addition, in data set [3], the selectivity ratio was above 22.7.

On to `CC1=C(C[Se]C(=O)c2ccc(C)cc2)C(=O)c2ccccc2C1=O`, for which the MIC in data set [1] was above 10 µM.
